Source: ChEMBL document CHEMBL4616711, “Discovery of 2,6-Dimethylpiperazines as Allosteric Inhibitors of CPS1” (ACS Med Chem Lett, 2020)
In brackets after ≈: the same amount, converted by molar mass.

Experiments:
[1] = target: T1, Carbamoyl-phosphate synthase [ammonia], mitochondrial (Homo sapiens, UniProt P31327); assay: Allosteric inhibition of His-tagged CPS1 (unknown origin) expressed in baculovirus infected Sf21 insect cells assessed as reduction in ADP level preincubated for 20 mins followed by ATP addition measured after 60 mins by ADP-Glo assay
T1 sequence (P31327 whole entry): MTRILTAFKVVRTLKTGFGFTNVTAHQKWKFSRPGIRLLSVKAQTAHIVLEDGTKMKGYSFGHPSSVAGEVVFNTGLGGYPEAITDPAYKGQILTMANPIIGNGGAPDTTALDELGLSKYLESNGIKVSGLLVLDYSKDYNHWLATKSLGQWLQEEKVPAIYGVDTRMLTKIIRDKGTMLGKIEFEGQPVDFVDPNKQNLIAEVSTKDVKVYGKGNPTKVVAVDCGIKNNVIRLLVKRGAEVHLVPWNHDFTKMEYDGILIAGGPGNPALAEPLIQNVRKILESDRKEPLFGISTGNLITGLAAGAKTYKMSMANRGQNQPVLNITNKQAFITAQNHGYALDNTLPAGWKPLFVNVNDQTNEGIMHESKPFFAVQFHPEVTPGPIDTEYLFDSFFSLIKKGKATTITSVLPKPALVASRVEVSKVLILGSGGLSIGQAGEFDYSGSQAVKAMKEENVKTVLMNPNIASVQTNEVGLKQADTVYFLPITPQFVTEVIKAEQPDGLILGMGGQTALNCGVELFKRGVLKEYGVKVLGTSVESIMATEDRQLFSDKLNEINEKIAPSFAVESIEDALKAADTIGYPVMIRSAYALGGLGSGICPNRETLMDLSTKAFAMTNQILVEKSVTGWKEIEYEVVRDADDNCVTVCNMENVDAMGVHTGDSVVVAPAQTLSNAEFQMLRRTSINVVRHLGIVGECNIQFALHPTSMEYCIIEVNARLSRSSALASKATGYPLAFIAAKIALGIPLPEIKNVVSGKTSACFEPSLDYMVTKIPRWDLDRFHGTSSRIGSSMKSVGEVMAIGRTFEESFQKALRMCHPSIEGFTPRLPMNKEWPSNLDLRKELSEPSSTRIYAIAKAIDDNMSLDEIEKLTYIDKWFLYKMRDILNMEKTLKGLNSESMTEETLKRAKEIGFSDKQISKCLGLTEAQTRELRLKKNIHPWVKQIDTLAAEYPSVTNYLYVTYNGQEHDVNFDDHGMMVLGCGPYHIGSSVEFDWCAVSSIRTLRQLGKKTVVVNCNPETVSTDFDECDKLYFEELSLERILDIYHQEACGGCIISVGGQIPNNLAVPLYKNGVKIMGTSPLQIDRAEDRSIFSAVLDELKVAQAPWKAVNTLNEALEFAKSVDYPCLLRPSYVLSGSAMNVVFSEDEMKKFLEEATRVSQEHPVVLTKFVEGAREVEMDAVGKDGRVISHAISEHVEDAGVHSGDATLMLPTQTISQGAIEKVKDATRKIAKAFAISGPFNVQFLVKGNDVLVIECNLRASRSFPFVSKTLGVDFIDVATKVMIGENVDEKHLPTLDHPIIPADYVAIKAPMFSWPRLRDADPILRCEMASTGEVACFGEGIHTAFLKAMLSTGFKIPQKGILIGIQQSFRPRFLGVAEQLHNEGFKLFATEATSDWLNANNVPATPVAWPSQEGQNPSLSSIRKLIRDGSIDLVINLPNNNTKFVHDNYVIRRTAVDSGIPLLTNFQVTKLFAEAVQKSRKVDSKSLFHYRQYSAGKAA
Summary of the method: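 CPS1 activity read as ADP formation in the presence of inhibitor. IC50 taken as the average of at least two experimental replicates (N = 2).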

[2] = target: T1, Carbamoyl-phosphate synthase [ammonia], mitochondrial; assay: Inhibition of CPS1 in human pooled hepatocytes assessed as reduction in urea production measured after 16 hrs in presence of NH4Cl by tecan-plate reader analysis; type: cell-based
Summary of the method: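 Primary human hepatocytes given 10 mM NH4Cl together with compound over a concentration series. Urea secreted into the medium measured after 16 h. IC50 derived from the inhibition of urea production.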

[3] = Clearance in human pooled hepatocytes assessed per million cells at 1 uM measured up to 120 mins by LC-MS/MS analysis; type: ADME, cell-based, Hepatocyte; conditions: read-out: CLH
[4] = Apparent permeability across apical to basolateral membrane in human Caco2 cells at 5 uM incubated for 2 hrs by LC-MS/MS analysis; type: ADME, cell-based; conditions: Caco-2
[5] = Kinetic solubility in Dulbecco's phosphate buffer saline at pH 7.4 by UPLC analysis; type: physicochemical; conditions: Dulbecco's phosphate buffered saline, read-out: Kinetic_solubility
[6] = target: Multifunctional protein CAD (Homo sapiens, UniProt P27708); assay: Inhibition of CAD (unknown origin) CSP2 activity expressed in Escherichia coli BL21 (DE3) preincubated for 20 mins followed by ATP addition measured after 60 mins by ADP-Glo assay
Chain of Multifunctional protein CAD (P27708 whole entry): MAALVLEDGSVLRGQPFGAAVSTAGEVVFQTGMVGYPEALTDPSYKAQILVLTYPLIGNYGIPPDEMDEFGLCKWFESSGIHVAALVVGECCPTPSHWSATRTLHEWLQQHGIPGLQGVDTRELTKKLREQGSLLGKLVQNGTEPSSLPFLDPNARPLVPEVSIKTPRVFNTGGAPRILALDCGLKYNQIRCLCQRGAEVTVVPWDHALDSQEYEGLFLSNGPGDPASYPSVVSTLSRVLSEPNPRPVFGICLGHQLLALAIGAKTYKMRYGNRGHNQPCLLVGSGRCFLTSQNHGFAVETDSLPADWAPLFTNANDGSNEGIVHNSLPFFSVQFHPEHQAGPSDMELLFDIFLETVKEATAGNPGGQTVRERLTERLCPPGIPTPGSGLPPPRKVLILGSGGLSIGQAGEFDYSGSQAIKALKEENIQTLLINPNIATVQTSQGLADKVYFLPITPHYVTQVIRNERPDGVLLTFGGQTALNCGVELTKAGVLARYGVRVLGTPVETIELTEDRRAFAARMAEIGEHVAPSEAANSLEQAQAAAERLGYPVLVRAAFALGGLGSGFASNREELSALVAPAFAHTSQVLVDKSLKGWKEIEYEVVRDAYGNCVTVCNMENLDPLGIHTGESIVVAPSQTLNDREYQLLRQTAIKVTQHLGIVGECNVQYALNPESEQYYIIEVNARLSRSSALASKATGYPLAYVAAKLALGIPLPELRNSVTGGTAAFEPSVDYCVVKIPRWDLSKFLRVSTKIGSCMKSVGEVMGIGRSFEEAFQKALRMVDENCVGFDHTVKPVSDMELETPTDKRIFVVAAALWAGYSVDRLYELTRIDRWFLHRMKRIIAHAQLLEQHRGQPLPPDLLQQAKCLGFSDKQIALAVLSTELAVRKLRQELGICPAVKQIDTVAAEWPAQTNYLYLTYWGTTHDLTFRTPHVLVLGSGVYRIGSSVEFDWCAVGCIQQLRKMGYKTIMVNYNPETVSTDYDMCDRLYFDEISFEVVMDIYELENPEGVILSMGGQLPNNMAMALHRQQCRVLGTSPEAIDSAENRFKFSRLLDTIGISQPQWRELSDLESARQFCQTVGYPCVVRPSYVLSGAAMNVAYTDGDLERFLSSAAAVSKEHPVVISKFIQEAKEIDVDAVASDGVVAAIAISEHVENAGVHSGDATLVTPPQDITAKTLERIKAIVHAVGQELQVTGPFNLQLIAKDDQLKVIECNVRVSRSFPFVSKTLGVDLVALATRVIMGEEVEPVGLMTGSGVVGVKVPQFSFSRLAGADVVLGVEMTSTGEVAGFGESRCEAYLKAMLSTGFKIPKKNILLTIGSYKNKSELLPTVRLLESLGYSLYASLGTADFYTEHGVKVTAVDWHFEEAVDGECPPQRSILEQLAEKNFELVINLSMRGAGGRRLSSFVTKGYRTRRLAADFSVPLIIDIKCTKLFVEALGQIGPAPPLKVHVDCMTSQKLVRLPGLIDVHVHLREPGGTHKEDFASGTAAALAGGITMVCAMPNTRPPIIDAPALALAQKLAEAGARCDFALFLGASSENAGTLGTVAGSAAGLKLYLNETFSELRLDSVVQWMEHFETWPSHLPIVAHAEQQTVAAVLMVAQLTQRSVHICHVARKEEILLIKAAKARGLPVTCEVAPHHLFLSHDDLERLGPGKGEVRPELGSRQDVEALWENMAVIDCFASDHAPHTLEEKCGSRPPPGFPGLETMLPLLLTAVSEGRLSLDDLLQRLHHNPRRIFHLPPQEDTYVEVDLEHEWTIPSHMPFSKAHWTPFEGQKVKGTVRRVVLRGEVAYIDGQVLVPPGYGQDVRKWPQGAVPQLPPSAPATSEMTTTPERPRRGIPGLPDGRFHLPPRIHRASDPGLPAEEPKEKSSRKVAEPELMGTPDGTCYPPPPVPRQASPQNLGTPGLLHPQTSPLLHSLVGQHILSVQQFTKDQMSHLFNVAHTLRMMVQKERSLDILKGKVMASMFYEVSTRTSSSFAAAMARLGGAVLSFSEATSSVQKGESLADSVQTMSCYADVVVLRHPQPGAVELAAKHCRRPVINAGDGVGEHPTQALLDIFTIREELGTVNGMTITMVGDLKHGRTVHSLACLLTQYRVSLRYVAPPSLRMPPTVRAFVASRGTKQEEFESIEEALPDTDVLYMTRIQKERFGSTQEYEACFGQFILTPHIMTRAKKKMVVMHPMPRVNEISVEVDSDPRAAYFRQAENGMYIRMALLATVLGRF

| SMILES | IC50 [1] [µM] | further results |
| --- | --- | --- |
| COc1ccc(C(=O)N2[C@H](C)CN(C(=O)c3cc(NC(C)=O)ccc3F)C[C@H]2C)c(F)c1 | > 66 |  |
| COc1ccc(C(=O)N2[C@H](C)CN(C(=O)c3ccc4cc(C)[nH]c4c3)C[C@H]2C)c(F)c1 |  | IC50 ([2]; read-out: IC50): 1 µM |
| COc1ccc(C(=O)N2C[C@@H](C)N(C(=O)c3ccc(OC(C)C)cc3F)[C@H](C)C2)c(F)c1 | 1.4 |  |
| COc1ccc(C(=O)N2[C@H](C)CN(C(=O)c3cc(OC)ccc3F)C[C@H]2C)c(F)c1 | > 66 |  |
| CCOc1ccc(C(=O)N2[C@H](C)CN(C(=O)c3ccc(OC)cc3F)C[C@H]2C)c(F)c1 | 0.38 |  |
| COc1ccc(C(=O)N2[C@H](C)CN(C(=O)c3ccc4ccn(C)c4c3)C[C@H]2C)c(F)c1 |  | IC50 [2]: Not Active |
| COc1ccc(C(=O)N2C[C@@H](C)N(C(=O)c3ccc(F)cc3F)[C@H](C)C2)c(F)c1 | 1.3 |  |
| COc1ccc(C(=O)N2[C@H](C)CN(C(=O)c3ccc4cc[nH]c4c3)C[C@H]2C)c(F)c1 | 0.066 | Papp A→B at 2 h, 5 µM [4]: 12.3 ×10⁻⁶ cm/s; solubility kinetic [5]: 148 µM (≈ 60.6 µg/mL); hepatocyte CLint at 1 µM [3]: 8.7 µL/min/1e6 cells; IC50 [6]: ≥ 100 µM; IC50 ([2]; read-out: IC50): 0.24 µM |
| CCOc1ccc(C(=O)N2C[C@@H](C)N(C(=O)c3ccc(OC)cc3F)[C@H](C)C2)c(F)c1 | 0.13 |  |

Second part, led by results:

| IC50 [1] [µM] | SMILES | further results |
| --- | --- | --- |
| 21.5 | COc1ccc(C(=O)C2CCN(C(=O)c3ccc(OC)cc3F)CC2)c(F)c1 |  |
| > 66 | COc1ccc(C(=O)N2[C@H](C)CN(C(=O)c3cccc(OC)c3F)C[C@H]2C)c(F)c1 |  |
| > 66 | COc1ccc(C(=O)N2CC3CC2CN3C(=O)c2ccc(OC)cc2F)c(F)c1 |  |
| > 66 | COc1ccc(C(=O)N2[C@H](C)CN(C(=O)c3ccc4[nH]ccc4c3)C[C@H]2C)c(F)c1 | IC50 [2]: Not Active |
| 11.4 | COc1ccc(C(=O)N2CC(C)N(C(=O)c3ccc(OC)cc3F)CC2C)c(F)c1 (stereo not drawn) |  |
| 18.9 | COc1ccc(C(=O)N2CCCN(C(=O)c3ccc(OC)cc3F)CC2)c(F)c1 |  |
| 1.5 | Cc1csc(NC(=O)C2CCN(C(=O)N(C)Cc3ccccc3)CC2)n1 | hepatocyte CLint at 1 µM [3]: 35 µL/min/1e6 cells |
